Reference: ChEMBL document CHEMBL1157797, “The alternative medicine pawpaw and its acetogenin constituents suppress tumor angiogenesis via the HIF-1/VEGF pathway” (J Nat Prod, 2010)
Calls of active or inactive are those of the source. No cut-off for these calls is given here.

Legend:
T47D [1] = assay: Inhibition of hypoxia-induced VEGF mRNA expression in human T47D cells at 0.1 uM in presence of 1% O2 for 16 hrs by RT-PCR; assay type: functional
In short: (§1)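 T47D cells treated under hypoxia (1% O2, 16 h). GLUT-1 or VEGF mRNA measured by quantitative real-time RT-PCR and normalised to 18S rRNA. Reported relative to the normoxic control, mean ± SD, n = 3.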

[2] = biological target: T1, Hypoxia inducible factors; HIF-1-alpha, HIF-2-alpha (Homo sapiens, UniProt Q16665+Q99814); assay: Inhibition of hypoxia-induced HIF1 activation in human T47D cells in presence of 1% O2 by HRE3-TK-luc reporter assay; assay type: cell-based
In short: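 T47D cells carrying the pHRE3-TK-Luc reporter, made hypoxic at 1% O2. HIF-1 activation read as luciferase signal over a concentration range, giving IC50. Data are means ± SEM, n = 3.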

MDA-MB-231 [3] = assay: Cytotoxicity against human MDA-MB-231 cells assessed as suppression of cell proliferation under normoxic condition at 100 nM after 6 days relative to control; assay type: functional
HUVEC [4] = assay: Inhibition of VEGF-induced angiogenesis in HUVEC cells at 0.1 uM by tube formation assay; assay type: functional, cell-based; settings: Homo sapiens
HUVEC [5] = assay: Cytotoxicity against HUVEC cells; assay type: cell-based; settings: human
DU-145 [6] = assay: Cytotoxicity against human DU145 cells assessed as suppression of cell proliferation under hypoxic condition after 48 hrs relative to control; assay type: functional, cell-based
In short: (§2)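 Four human tumour lines (T47D, MDA-MB-231, PC-3, DU-145) exposed to acetogenins (1 to 100 nM, half-log steps) or crude extract (0.01 to 1 μg/mL, half-log steps) for 48 h, either normoxic (95% air) or hypoxic (1% O2). Proliferation/viability expressed relative to untreated control. Final solvent below 0.5% (v/v).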

PC-3 [7] = assay: Cytotoxicity against human PC3 cells assessed as suppression of cell proliferation under normoxic condition at 100 nM after 6 days relative to control; assay type: functional
T47D [8] = assay: Cytotoxicity against human T47D cells assessed as suppression of cell proliferation under hypoxic condition after 48 hrs relative to control; assay type: functional, cell-based; in short: as §2
T47D [9] = assay: Inhibition of hypoxia-induced VEGF protein expression in human T47D cells at 0.03 to 0.1 uM in presence of 1% O2; assay type: functional, cell-based
In short: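 T47D cells exposed to hypoxia with test agent. Secreted VEGF protein in the conditioned medium measured by ELISA and normalised to cellular protein. Mean + SD, n = 3; p values compared with the hypoxia-induced sample.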

MDA-MB-231 [10] = assay: Cytotoxicity against human MDA-MB-231 cells assessed as suppression of cell proliferation under hypoxic condition after 48 hrs relative to control; assay type: functional, cell-based; in short: as §2
T47D [11] = assay: Inhibition of hypoxia-induced HIF1alpha protein accumulation in nucleus of human T47D cells by Western blot analysis; assay type: functional, cell-based
In short: (§3)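 T47D cells exposed to hypoxia (1% O2, 4 h) with or without treatment. Nuclear extracts prepared and probed for HIF-1α and HIF-1β by Western blot.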

T47D [12] = assay: Inhibition of mitochondrial respiratory chain complex 3 in human T47D cells assessed as decrease in oxygen consumption at 0.3 uM; assay type: functional, cell-based
In short: (§4)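 Oxygen consumption measured in T47D cells permeabilized with digitonin (30 μM). Complex I respiration started with malate plus pyruvate. Rotenone was added as complex I blocker, then succinate (complex II substrate). Antimycin A was added to block complex III, then TMPD plus ascorbate (complex IV substrates) to restart respiration. Sample added at 0.3 μM.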

T47D [13] = assay: Inhibition of normoxic human T47D cells at 0.1 uM by tube formation assay; assay type: functional, cell-based
In short: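 Conditioned media from T47D cells (normoxic, hypoxic, or hypoxic plus treatment) applied to HUVEC on Matrigel. Tube length and branching points quantified in three random fields, expressed as % of the normoxic-cell medium, mean ± SD.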

T47D [14] = assay: Inhibition of mitochondrial respiratory chain complex in human T47D cells assessed as decrease in oxygen consumption in presence of TMPD and ascorbate complex 4 substrate; assay type: functional, cell-based; in short: as §4
T47D [15] = assay: Inhibition of hypoxia-induced GLUT1 mRNA expression in human T47D cells at 0.1 uM in presence of 1% O2 for 16 hrs by RT-PCR; assay type: functional; in short: as §1
T47D [16] = assay: Inhibition of ATP in human T47D cells under hypoxia for 16 hrs at 0.1 to 0.3 uM; assay type: functional, cell-based
T47D [17] = assay: Inhibition of hypoxia-induced HIF1beta protein subcellular localization in human T47D cells at 0.3 uM by immunofluorescence based assay; assay type: functional, cell-based
T47D [18] = assay: Inhibition of mitochondrial respiratory chain complex in human T47D cells assessed as decrease in oxygen consumption in presence of rotenone and succinate complex 1 substrate; assay type: functional, cell-based; in short: as §4
T47D [19] = assay: Cytotoxicity against human T47D cells assessed as suppression of cell proliferation under normoxic condition after 48 hrs relative to control; assay type: functional, cell-based; in short: as §2
T47D [20] = assay: Cytotoxicity against human T47D cells assessed as suppression of cell proliferation under normoxic condition at 10 nM after 6 days relative to control; assay type: functional
T47D [21] = assay: Inhibition of mitochondrial respiratory chain complex in human T47D cells assessed as decrease in oxygen consumption in presence of antimycin A complex 3 inhibitor; assay type: functional, cell-based; in short: as §4
T47D [22] = assay: Inhibition of mitochondrial respiratory chain complex 4 in human T47D cells assessed as decrease in oxygen consumption at 0.3 uM; assay type: functional, cell-based; in short: as §4
PC-3 [23] = assay: Cytotoxicity against human PC3 cells assessed as suppression of cell proliferation under normoxic condition after 48 hrs relative to control; assay type: functional, cell-based; in short: as §2
MDA-MB-231 [24] = assay: Cytotoxicity against human MDA-MB-231 cells assessed as suppression of cell proliferation under normoxic condition after 48 hrs relative to control; assay type: functional, cell-based; in short: as §2
T47D [25] = assay: Inhibition of mitochondrial respiratory chain complex 1 in human T47D cells assessed as decrease in oxygen consumption; assay type: functional, cell-based
In short: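 Oxygen consumption measured in T47D cells; mean ± SD of three independent experiments. For complex I, cells were permeabilised with digitonin (30 μM) and respiration started with malate plus pyruvate. Follow-up additions: succinate (complex II substrate), antimycin A, and TMPD/ascorbate to test complexes II–IV.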

PC-3 [26] = assay: Cytotoxicity against human PC3 cells assessed as suppression of cell proliferation under hypoxic condition after 48 hrs relative to control; assay type: functional, cell-based; in short: as §2
T47D [27] = assay: Inhibition of hypoxia-induced HIF1beta protein accumulation in nucleus of human T47D cells by Western blot analysis; assay type: functional, cell-based; in short: as §3
DU-145 [28] = assay: Cytotoxicity against human DU145 cells assessed as suppression of cell proliferation under normoxic condition at 100 nM after 6 days relative to control; assay type: functional
T47D [29] = assay: Inhibition of mitochondrial respiratory chain complex 2 in human T47D cells assessed as decrease in oxygen consumption at 0.3 uM; assay type: functional, cell-based; in short: as §4
[30] = biological target: T1, Hypoxia inducible factors; HIF-1-alpha, HIF-2-alpha; assay: Inhibition of hypoxia-induced HIF1 activation in human PC3 cells by HRE3-TK-luc reporter assay; assay type: cell-based; settings: PC-3, concentration not given here
In short: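 HIF-1 activation in PC-3 cells induced by hypoxia (1% O2) and read with the pHRE3-TK-Luc luciferase reporter. Concentration-response, IC50/EC50 derived. Data are means ± SEM, n = 3.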

DU-145 [31] = assay: Cytotoxicity against human DU145 cells assessed as suppression of cell proliferation under normoxic condition after 48 hrs relative to control; assay type: functional, cell-based; in short: as §2
[32] = biological target: T1, Hypoxia inducible factors; HIF-1-alpha, HIF-2-alpha; assay: Inhibition of chemical hypoxia-induced HIF1 activation in human T47D cells in presence of 1, 10-phenanthrolin by HRE3-TK-luc reporter assay; assay type: cell-based

Compound | inhibition at 0.1 µM (T47D [1]) [%] | IC50 [2] [nM] | Activity (MDA-MB-231 [3]) [%] | inhibition (HUVEC [4]) | Activity (HUVEC [5]) | Activity (DU-145 [6]) | Activity (PC-3 [7]) [%] | Activity (T47D [8]) | inhibition (T47D [9]) | Activity (MDA-MB-231 [10]) | inhibition (T47D [11]) | inhibition (T47D [16]) | Activity (T47D [19]) | Activity (PC-3 [23]) | Activity (MDA-MB-231 [24]) | inhibition (T47D [25]) | Activity (PC-3 [26]) | inhibition [30] [%] | Activity (DU-145 [31]) | IC50 [32] [nM] | other results
CCCCCCCCCCCC[C@@H](O)[C@H]1CC[C@H]([C@H]2CC[C@H]([C@H](O)CCC(O)CCCCCC(O)CC3=CC(C)OC3=O)O2)O1 (stereo not given in full) | 62 | 12 | <30 | Active | Non-toxic | inactive | <30 | inactive | Active | inactive | Dose-dependent effect | inactive | inactive | inactive | inactive | Dose-dependent effect | inactive | 50 | inactive | > 1000 | inhibition (T47D [12]): inactive; inhibition (T47D [13]): inactive; inhibition (T47D [14]): inactive; inhibition at 0.1 µM (T47D [15]): 80%; inhibition (T47D [17]): Active; inhibition (T47D [18]): inactive; Activity (T47D [20]): 50%; inhibition (T47D [21]): inactive; inhibition (T47D [22]): inactive; inhibition (T47D [27]): inactive; Activity (DU-145 [28]): <30%; inhibition (T47D [29]): inactive
C=C(C)[C@H]1Cc2c(ccc3c2O[C@@H]2COc4cc(OC)c(OC)cc4[C@@H]2C3=O)O1 | – | – | – | – | – | – | – | – | – | – | – | – | – | – | – | Dose-dependent effect | – | – | – | – | –
CCCCCCCCCCCC[C@@H](O)[C@H]1CC[C@H]([C@H](O)CCCC[C@H](O)CCCCC[C@@H](O)CC2=CC(C)OC2=O)O1 (stereo in doubt; 2) | – | – | – | Active | – | inactive | – | inactive | Active | inactive | Dose-dependent effect | inactive | inactive | inactive | inactive | Dose-dependent effect | inactive | 50 | inactive | – | inhibition (T47D [13]): inactive; inhibition (T47D [17]): Active; inhibition (T47D [27]): inactive
CCCCCCCCCCCC[C@@H](O)[C@H]1CC[C@H]([C@H](O)CCCC[C@H](O)CCCCC[C@@H](O)CC2=CC(C)OC2=O)O1 (stereo in doubt; 2) [ANNONACIN] | 64 | 13 | – | – | Non-toxic | – | – | – | – | – | – | – | – | – | – | – | – | – | – | > 1000 | inhibition at 0.1 µM (T47D [15]): 72%
CCCCCCCCCCCC[C@@H](O)[C@H]1CC[C@H]([C@H](O)CCCC[C@H](O)CCCCC[C@@H](O)CC2=CC(C)OC2=O)O1 (stereo in doubt; 3) | – | – | – | – | – | inactive | – | inactive | – | inactive | – | inactive | inactive | inactive | inactive | – | inactive | 50 | inactive | – | –
CCCCCCCCCCCC[C@@H](O)[C@H]1CC[C@H]([C@H](O)CCCC[C@H](O)CCCCC[C@@H](O)CC2=CC(C)OC2=O)O1 (stereo in doubt; 3) [ANNONACIN] | – | – | <30 | – | – | – | <30 | – | – | – | – | – | – | – | – | – | – | – | – | > 1000 | Activity (T47D [20]): 50%; Activity (DU-145 [28]): <30%
